Assay [1] relates to Neisseria meningitidis. Put plainly: Inhibition of Neisseria meningitidis alpha-1,4-galactosyltransferase at 0.1 to 100 uM using lactose as substrate preincubated with compoundfollowed by substrate/UDP-Gal addition measured after 20 min by malachite green dye-based assay. The method in brief:
(§1)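 Enzyme (DTT-activated) with MnCl2 5 mM, CIP 10 U/mL, lysozyme 1 mg/mL, 0.01% Triton, 13 mM HEPES pH 7.0 and inhibitor in DMSO (10% final) pre-incubated 10 min at 30 °C before UDP-Gal (28 µM) plus lactose (2 mM) added; 20 min at 30 °C; UDP read by malachite green at 620 nm versus UDP standard curve, background-corrected; triplicate.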

The test system of assay [2] is Neisseria meningitidis. Briefly: Inhibition of Neisseria meningitidis alpha-1,4-galactosyltransferase assessed as consumption of donor UDP-Gal by measuring turnover rate at 0.1 to 100 uM using lactose as substrate in presence of UDP-Gal measured after 20 min by malachite green dye-based assay relative to total amount of UDP-Gal used. Summed up: (§2)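 No pre-incubation: DTT-activated LgtC with MnCl2 5 mM, CIP 10 U/mL, egg-white lysozyme 1 mg/mL, 0.01% Triton, 13 mM HEPES pH 7.0, lactose 2 mM, inhibitor in DMSO (10% final); started with UDP-Gal 28 µM, 20 min at 30 °C, 20-50% donor turnover. Malachite green read at 620 nm against a UDP calibration curve, background without acceptor subtracted, % of assay window; triplicate minimum; IC50 from sigmoidal fit.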

In assay [3] the test system is Neisseria meningitidis. Put plainly: Inhibition of Neisseria meningitidis alpha-1,4-galactosyltransferase assessed as consumption of donor UDP-Gal by measuring turnover rate at 0.1 to 100 uM using lactose as substrate preincubated for 10 mins with UDP-Gal followed by lactose addition measured after 20 mins by malachite green dye-based assay relative to total amount of UDP-Gal used. The method in brief:
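LgtC pre-incubated 10 min at 30 °C with inhibitor (DMSO, 10% final) and UDP-Gal 28 µM in 13 mM HEPES pH 7.0 with MnCl2 5 mM, CIP 10 U/mL, lysozyme 1 mg/mL, 0.01% Triton; lactose 2 mM then added, 20 min at 30 °C; malachite green absorbance at 620 nm converted via UDP calibration; triplicate.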

The test system of assay [4] is Neisseria meningitidis. Put plainly: Inhibition of Neisseria meningitidis alpha-1,4-galactosyltransferase assessed as consumption of donor UDP-Gal by measuring turnover rate at 0.1 to 100 uM using lactose as substrate preincubated for 10 mins followed by substrate and UDP-Gal addition measured after 20 mins by malachite green dye-based assay relative to total UDP-Gal used. Summed up: as §1

Assay [5] deals with Neisseria meningitidis. Put plainly: Inhibition of Neisseria meningitidis alpha-1,4-galactosyltransferase assessed as consumption of donor UDP-Gal by measuring turnover rate at 0.1 to 100 uM using lactose as substrate preincubated with lactose for 10 mins followed by UDP-Gal addition measured after 20 mins by malachite green dye-based assay relative to total UDP-Gal used. The method in brief:
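Pre-incubation 10 min at 30 °C of activated LgtC, inhibitor (10% DMSO final) and lactose 2 mM in 13 mM HEPES pH 7.0 with MnCl2 5 mM, CIP 10 U/mL, lysozyme 1 mg/mL, 0.01% Triton; reaction started with UDP-Gal 28 µM, 20 min at 30 °C; malachite green readout at 620 nm against UDP standards; triplicate.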

Assay [6] in a line: Inhibition of Neisseria meningitidis alpha-1,4-galactosyltransferase assessed as enzyme activity using lactose as substrate in presence of UDP-Gal measured after 20 min by malachite green dye-based assay. Summed up:
as §2

Assay [7] can be described thus: Inhibition of Neisseria meningitidis alpha-1,4-galactosyltransferase assessed as enzyme activity using lactose as substrate preincubated for 5 mins followed by lactose and UDP-Gal addition measured after 20 mins by malachite green dye-based assay.
Assay [8] can be described thus: Inhibition of Neisseria meningitidis alpha-1,4-galactosyltransferase assessed as enzyme activity using lactose as substrate preincubated for 10 mins followed by lactose and UDP-Gal addition measured after 20 mins by malachite green dye-based assay. The method in brief: as §1
Assay [9] is described as follows: Inhibition of Neisseria meningitidis alpha-1,4-galactosyltransferase assessed as enzyme activity using lactose as substrate preincubated for 20 mins followed by lactose and UDP-Gal addition measured after 20 mins by malachite green dye-based assay.
Assay [10] in a line: Inhibition of Neisseria meningitidis alpha-1,4-galactosyltransferase assessed as enzyme activity using lactose as substrate preincubated for 30 mins followed by lactose and UDP-Gal addition measured after 20 mins by malachite green dye-based assay.
Assay [11] is described as follows: Inhibition of Neisseria meningitidis alpha-1,4-galactosyltransferase assessed as enzyme activity using lactose as substrate preincubated for 60 mins followed by lactose and UDP-Gal addition measured after 20 mins by malachite green dye-based assay.
The nature of assay [12]: Inhibition of Neisseria meningitidis alpha-1,4-galactosyltransferase assessed as enzyme activity using lactose as substrate preincubated for 180 mins followed by lactose and UDP-Gal addition measured after 20 mins by malachite green dye-based assay.
Assay [13] is filed under the species Bos taurus. Briefly: Inhibition of bovine beta-1,4-galactosyltransferase at 0.1 to 50 uM using UDP as substrate after 20 mins by malachite green dye-based assay.
A short description of assay [14]: (§3) Inhibition of Neisseria meningitidis alpha-1,4-galactosyltransferase assessed as enzyme activity using lactose as substrate preincubated for 0 to 30 mins measured after 20 mins in presence of UDP-Gal.
For assay [15], the system named is Neisseria meningitidis. The description is as §3.
The subject of assay [16] is Neisseria meningitidis. Put plainly: Inhibition of Neisseria meningitidis alpha-1,4-galactosyltransferase assessed as rate constant for enzyme activity at 0.5 uM using lactose as substrate preincubated with substrate measured after 20 mins in presence of UDP-Gal. The method in brief:
(§4)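 Activity measured at a series of inhibitor concentrations (0.5-200 µM range overall) after pre-incubation with LgtC for 0, 5, 10, 20 and 30 min, using the pre-incubation protocols (lactose 2 mM, UDP-Gal 28 µM, 20 min at 30 °C, malachite green); % of DMSO control plotted semi-logarithmically versus pre-incubation time to give kobs; kobs versus concentration gave Ki and kinact; triplicate.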

The test system of assay [17] is Neisseria meningitidis. Put plainly: Inhibition of Neisseria meningitidis alpha-1,4-galactosyltransferase assessed as rate constant for enzyme activity at 4 uM using lactose as substrate preincubated with substrate measured after 20 mins in presence of UDP-Gal. The method in brief:
as §4

For assay [18], the system named is Neisseria meningitidis. Briefly: Inhibition of Neisseria meningitidis alpha-1,4-galactosyltransferase assessed as rate constant for enzyme activity at 10 uM using lactose as substrate preincubated with substrate measured after 20 mins in presence of UDP-Gal. The method in brief:
as §4

The test system of assay [19] is Neisseria meningitidis. Briefly: Inhibition of Neisseria meningitidis alpha-1,4-galactosyltransferase assessed as rate constant for enzyme activity at 25 uM using lactose as substrate preincubated with substrate measured after 20 mins in presence of UDP-Gal. Summed up: as §4
Assay [20] deals with Neisseria meningitidis. Put plainly: Inhibition of Neisseria meningitidis alpha-1,4-galactosyltransferase assessed as rate constant for enzyme activity at 50 uM using lactose as substrate preincubated with substrate measured after 20 mins in presence of UDP-Gal. The method in brief:
as §4

For assay [21], the system named is Neisseria meningitidis. Put plainly: Inhibition of Neisseria meningitidis alpha-1,4-galactosyltransferase assessed as rate constant for enzyme activity at 1.5 uM using lactose as substrate preincubated with substrate measured after 20 mins in presence of UDP-Gal. The method in brief:
as §4

Activity calls are given as the source filed them. No cut-off for these calls is given here.

As a reminder, the inhibition is the percentage by which the read-out fell short of the control. Broadly, the IC50 is the concentration needed to halve the response being measured. As a reminder, the Ki is a dissociation constant, usually derived from enzyme kinetics or from competition with a known ligand. With `COc1ccc(/C=C2\C(=O)N(c3ccccc3)N=C2C(F)(F)F)cc1Br`, the inhibition result in assay [1] and in assay [13] was “inactive” each time. Besides, the inhibition in [2] turned out to be 30%; in assay [3], 30%; in [4], 25%; in assay [5] it was 23%. For the same compound, the IC50 was over 50 µM in assay [6]; 24 µM in assay [7]; 15.8 µM in assay [8]; 6.5 µM in [9]; 3.1 µM in [10]; 3.1 µM in [11]. The IC50 in assay [12] came out at 5.5 µM. For the same compound, the Ki in assay [14] stood at 4.4 µM. Moreover, the Kinact in assay [15] came out at 0.0535 min⁻¹. Besides, the K in assay [16] was 0.006 min⁻¹; in assay [17] it was 0.023 min⁻¹; in assay [18], 0.039 min⁻¹; in [19] it was 0.047 min⁻¹; in assay [20] it was 0.048 min⁻¹; in assay [21] it was 0.017 min⁻¹.
`O=C1/C(=C\c2cccc(OCc3ccccc3)c2)C(C(F)(F)F)=NN1c1ccccc1`: the inhibition entry in assay [1] and in [13] was “inactive” in each case. For the same compound, the inhibition in assay [2] was 29%; in assay [3], 29%; in [4], 25 to 41%; in assay [5], 23%. The IC50 in assay [6] is over 100 µM; in assay [7], over 50 µM; in assay [8], over 50 µM; in [9], 38 µM; in assay [10], 17.6 µM; in assay [11], 9 µM. Also, the IC50 in assay [12] turned out to be 6 µM. Also, the Ki in [14] stood at 46.3 µM. Also, the Kinact in assay [15] stood at 0.104 min⁻¹. Also, the K in assay [16] came to 0.002 min⁻¹; in assay [17], 0.007 min⁻¹; in [18], 0.011 min⁻¹; in [19], 0.033 min⁻¹; in [20] it was 0.068 min⁻¹.
